# S100A4 inh HTS – S100A4-myosin IIA interaction inhibition | P26447 | S100A4/TAMRA-MyoIIA peptide fluorescence polarization | inhibition, % at 10.7 µM | hit rate 0.14% among 360,000 | AID 652163;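 active = mean inhibition of at least 70% across replicates, with every replicate also reaching that level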
# Target sequence (P26447 whole entry, looked up): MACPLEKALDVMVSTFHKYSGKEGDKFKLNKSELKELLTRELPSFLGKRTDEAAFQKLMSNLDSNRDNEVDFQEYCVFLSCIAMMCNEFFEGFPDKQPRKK
#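 Material: S100A4 monomer (human). Medium: Calcium-containing HEPES buffer, pH 7.2. Probe or stimulus: labelled myosin peptide probe, 5 nM. Compound dosing: one concentration per compound. Timing: polarization read 5 min after assay mix addition, stable 5–60 min. Benchmarks: DMSO as neutral control, TFP as positive control.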
# C2C12 statin – protects C2C12 myotubes from simvastatin toxicity | ATP luminescence, 48 h; scaled: DMSO 0, geranylgeraniol control 100 | rescue of ATP level, % at 7.49 µM | hit rate 0.78% among 330,000;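 active = mean ATP rescue above about 67%, or every replicate alone reaching that limit, limit read from the data, passing the limit was not always enough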;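 also: myotubes were challenged with 10 µM simvastatin during compound exposure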
# DENV2 CPE rescue – protects cells from dengue virus 2 cytopathic effect | DENV2-infected cells, cytopathic effect rescue, plate reader | AID 651640 | hit rate 1.7% among 350,000 | CPE inhibition, % at 9.99 µM; in the data active = CPE inhibition above about 20%, passing the limit was not always enough; tested in BHK-21 cells;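 also: 0% = median of neutral control wells and 100% = median of positive control wells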
# PGC1a acetyl inh – PGC1a acetylation modulation, inhibitor mode | U2OS PGC1a acetylation, AlphaScreen anti-acetyl-lysine; with virally co-expressed GCN5 acetyltransferase | inhibition, % at 15.6 µM | hit rate 0.17% among 350,000 | AID 651687;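 active = every replicate shows inhibition of at least 40%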;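 also: 0% = neutral control wells and 100% = positive control wells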
# SIRT5 inh – blocks human SIRT5 desuccinylation of peptide | AID 652115 | hit rate 1.1% among 330,000 | inhibition, % at 15 µM | Purified SirT5, succinyl-peptide AMC, trypsin-coupled fluorescence | Q9NXA8; in the data active = inhibition above about 15%
# Target sequence (Q9NXA8 whole entry, looked up): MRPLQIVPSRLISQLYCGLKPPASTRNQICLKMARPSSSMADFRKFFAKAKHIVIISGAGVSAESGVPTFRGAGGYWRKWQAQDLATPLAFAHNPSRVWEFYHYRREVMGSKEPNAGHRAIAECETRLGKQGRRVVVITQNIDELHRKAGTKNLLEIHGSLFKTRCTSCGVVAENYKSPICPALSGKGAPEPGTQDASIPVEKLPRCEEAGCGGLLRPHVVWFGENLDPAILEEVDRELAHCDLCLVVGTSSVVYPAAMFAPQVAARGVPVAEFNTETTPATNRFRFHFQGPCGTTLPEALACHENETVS
# * = called active by the depositor; ? = inconclusive; · = no result given; ! = not active in a repeat. Hits are enriched below; roughly 2.9% of the tested compounds scored in any of these assays.
SMILES,S100A4 inh HTS,C2C12 statin,DENV2 CPE rescue,PGC1a acetyl inh,SIRT5 inh
COc1ccc(NC(=O)N(C)C[C@H]2Oc3c(NS(=O)(=O)c4cccs4)cccc3C(=O)N([C@@H](C)CO)C[C@H]2C)cc1,-6,88*,6,-9,0
Cc1ccccc1NS(=O)(=O)c1ccc(C)c(C(=O)N2CCOCC2)c1,2,·,-10,-2,1
C[C@H]1CN([C@@H](C)CO)C(=O)c2cc(C#CCN(C)C)cnc2O[C@H]1CN(C)C(=O)c1cccc(F)c1,2,7,34*,-6,-1
C[C@H]1CN([C@@H](C)CO)C(=O)c2cc(NC(=O)CCCN(C)C)ccc2O[C@@H]1CN(C)S(=O)(=O)c1cn(C)cn1,-6,·,38*,-2,2
Cc1cccc(-c2ccc([C@H]3[C@@H](CO)N4CCCCN(C(=O)c5cccnc5)C[C@@H]34)cc2)c1,-11,·,32*,3,-2
O=C(C[C@H]1CC[C@@H]2[C@H](COC[C@H](O)CN2C(=O)c2ccc3c(c2)OCO3)O1)NC1Cc2ccccc2C1,?,-9,24*,0,-1
COc1ccc(NC(=O)N(C)C[C@H]2Oc3c(NS(=O)(=O)c4ccc(Cl)cc4)cccc3C(=O)N([C@@H](C)CO)C[C@H]2C)cc1,2,50,?,-11,5
COc1ccccc1/C=C/C=O,0,·,25*,2,0
COc1cc(/C=C/C(=O)/C=C(O)/C=C/c2ccc(O)c(OC)c2)ccc1O,-3,140*,·,·,-2
COc1ccccc1C#Cc1cnc2c(c1)C(=O)N([C@@H](C)CO)C[C@H](C)[C@H](CN(C)C(=O)CN(C)C)O2,-37,-8,-5,0,1
CO[C@H]1CN(C)C(=O)c2cc(NC(C)=O)ccc2OC[C@@H](C)N(Cc2ccccn2)C[C@@H]1C,1,-1,13,2,-4
N#C[C@@H]1[C@@H](c2ccccc2C2=CCCCC2)[C@@H](CO)N1S(=O)(=O)c1ccccc1,1,·,21*,11,·
COc1cccc(NC(=O)N2CC(=O)N3[C@H](CO)[C@@H](c4ccc(C#CCC5CCCC5)cc4)[C@H]3C2)c1,-6,·,2,-3,22*
COc1ccc(CN(C)C[C@H]2OCCCC[C@@H](C)Oc3ccc(NC(=O)CCC(F)(F)F)cc3C(=O)N([C@H](C)CO)C[C@H]2C)cc1,5,·,-1,-13,2
CCN1C[C@@H](C)[C@H](OC)CN(C)C(=O)c2cc(NC(=O)c3ccno3)ccc2OC[C@H]1C,-21,6,20*,9,9
C[C@@H]1CN([C@H](C)CO)C(=O)Cc2cc(NS(=O)(=O)c3ccccc3)ccc2O[C@@H]1CN(C)Cc1ccc(-c2ccccc2)cc1,-7,25,56*,15,12
C[C@@H]1CN([C@H](C)CO)C(=O)Cc2cc(NC(=O)NC3CCCCC3)ccc2O[C@H]1CN(C)S(=O)(=O)c1ccc(F)cc1,-7,9,18,8,-1
Cc1nc2[nH]c(=O)c3c(n2n1)NC1=C(C(=O)CC(C)(C)C1)C3c1ccccc1 (centres undefined),·,-7,·,84*,·
Cn1c(=O)oc2ccc(S(=O)(=O)Nc3ccc(Cl)cc3[N+](=O)[O-])cc21,0,·,9,·,·
CCC(C)NS(=O)(=O)c1ccc(NC(C)=O)cc1 (centres undefined),-2,-5,·,16,-1
O=C(NC[C@@H]1[C@H](c2ccccc2)[C@H](CO)N1CC1CCCC1)C1CC1,12,·,6,-14,-6
O=C(C[C@H]1CC[C@@H](NS(=O)(=O)c2ccc(F)cc2)[C@@H](CO)O1)N1CCC(Cc2ccccc2)CC1,-15,4,0,-8,-1
COc1ccc(Nc2cc(C)nc3ccccc23)cc1,-8,-17,·,-7,18*
CNC[C@H]1OCCCC[C@@H](C)Oc2ccc(NS(=O)(=O)c3ccccc3)cc2C(=O)N([C@@H](C)CO)C[C@H]1C,10,15,11,-1,-1
CN(C)c1ccc(O)c2c1CC1CC3[C@@H](N(C)C)C(=O)C(C(N)=O)=C(O)[C@]3(O)C(=O)C1=C2O (some centres undefined),-12,7,0,7,34*
SMILES,S100A4 inh HTS,C2C12 statin,DENV2 CPE rescue,PGC1a acetyl inh,SIRT5 inh
O=C(OCc1ccccc1)N1CCCC2CC1c1ccccc12 (centres undefined),-2,-6,44*,-12,-2
CCn1c2ccccc2c2cc(NC(=O)c3ccc([N+](=O)[O-])cc3)ccc21,·,·,·,-6,·
C[C@@H]1CN([C@@H](C)CO)C(=O)c2cc(NC(=O)CCN3CCOCC3)ccc2O[C@@H]1CN(C)C(=O)NC1CCCCC1,-1,3,-9,-6,-4
O=C(O)C[C@@H]1C[C@@H]2c3cc(NC(=O)NC4CCCC4)ccc3O[C@@H]2[C@@H](CO)O1,19,-4,11,6,5
O=C(O)C1=NN(c2ccccc2)C(=O)CC1,-1,7,?,9,-1
C[C@H](N)c1nnc(SCC(=O)c2ccc(Cl)cc2)o1,·,119*,·,-1,·
COc1ccc(CN2CC3(C2)CN(Cc2ccc4c(c2)OCO4)[C@H](CO)c2[nH]c4cc(OC)ccc4c23)cc1,·,·,-25,14,·
Cc1ccccc1-c1csc(C(C)(O)c2ccccc2)n1 (centres undefined),-7,13,31*,-2,0
CN(C)CC(=O)N1CCCCN2[C@H](CO)[C@H](c3ccc(-c4cccnc4)cc3)[C@@H]2C1,0,·,22*,6,-1
C[C@@H]1CCCCO[C@H](CN(C)C(=O)Cc2ccccc2)[C@@H](C)CN([C@@H](C)CO)C(=O)c2cc(NS(=O)(=O)c3ccc(Cl)cc3)ccc2O1,-6,·,1,8,3
CCCN1C[C@H](C)[C@H](OC)CN(C)C(=O)c2ccc(NC(=O)CC(F)(F)F)cc2OC[C@@H]1C,-11,·,33*,7,·
O=C(Nc1ccccc1F)N1C[C@H]2[C@@H](c3ccccc31)[C@H](CO)N2C(=O)C1CCCCC1,1,10,-8,-10,4
CCCCc1c(O)nc(SCC(=O)NCC2CCCO2)[nH]c1=O (centres undefined),·,94*,·,0,·
COC(=O)c1cc(C(=O)OC)[nH]n1,0,·,6,-1,16*
CCC(=O)N1CC2(C1)[C@@H](c1ccc(-c3ccc(F)cc3)cc1)[C@H](CO)N2C(=O)CC,1,·,27*,-3,0
Cc1noc(C)c1NC(=O)Nc1ccc2c(c1)C(=O)N([C@H](C)CO)C[C@@H](C)[C@@H](CN(C)C(=O)Nc1ccc(C(F)(F)F)cc1)OCCCC[C@@H](C)O2,-9,-25,-6,3,1

# Compound activity (PubChem BioAssay)
